What all share (type): functional
Assay [1] relates to Escherichia coli. The assay is described as follows: Antimicrobial activity against Escherichia coli W4573 incubated for 24 hrs in broth followed by colony transfer to tryptic soy agar for further 24 hrs incubation. The note with it: W4573, 24 h. The essentials:
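MBC: broth microdilution as for MIC (10⁵ CFU/mL, CAMH broth, 24 h, 37 °C). Aliquots from wells were then plated on tryptic soy agar and colonies counted after 24 h. MBC taken as the lowest concentration giving a 3-log CFU reduction.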

The test system of assay [2] is Escherichia coli. The assay is described as follows: Potency index, ratio of MBC to MIC for Escherichia coli W4573. The essentials: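 MBC/MIC ratio. MIC: CLSI broth microdilution, 10⁵ CFU/mL in CAMH broth, 24 h at 37 °C, OD600, 90% inhibition. MBC: well aliquots plated on tryptic soy agar, counted after 24 h, 3-log CFU reduction. Ratio 1–2 read as bactericidal, ≥8 as bacteriostatic.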

For assay [3], the system named is Escherichia coli. The assay is described as follows: Antimicrobial activity against Escherichia coli W4573 incubated for 24 hrs by broth microdilution method. The conditions noted are these: W4573, 24 h. The essentials: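 CLSI broth microdilution. Log-phase bacteria at 10⁵ CFU/mL were exposed to 2-fold serial dilutions (64 to 0.016 μg/mL) in cation-adjusted Mueller-Hinton broth, 5% defibrinated sheep blood added for Streptococcus. Incubated aerobically 24 h at 37 °C. Growth read as OD600; MIC taken as the lowest concentration giving 90% growth inhibition.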

One may read the MBC as the lowest tested concentration that kills the bacteria rather than only halting them. The low end stands for more potent killing, the high end for less potent killing. By MIC is commonly meant the lowest concentration that inhibits growth of the organism.

`NC[C@@H]1O[C@H](O[C@H]2[C@@H](O)[C@H](O[C@@H]3[C@@H](O)[C@H](N)C[C@H](N)[C@H]3O[C@H]3O[C@H](CN)[C@@H](O)[C@H](O)[C@H]3N)O[C@@H]2CO)[C@H](N)[C@@H](O)[C@@H]1O.O.O=S(=O)(O)O` [NEOMYCIN TRISULFATE HYDRATE] gave a minimal bactericidal concentration (MBC) with Escherichia coli [1] of 2 µg/mL. Also, the Ratio with Escherichia coli [2] is 2. In the assay on Escherichia coli [3], this compound displayed a minimum inhibitory concentration (MIC) of 1 µg/mL.
